Converted amounts (≈) assume the structure as drawn.
Key:
[1] = Bioavailability in the systemic circulation after 30 minutes was determined after intraduodenal dose of 10 mg/kg in rat by HPLC method; type: ADME, organism-based; settings: plasma (systemic circulation), read-out: Plasma level
Outline: (§1)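 Screening model in anesthetized rats given 10 mg/kg intraduodenally. Formulation was ethanol stock with 110 mol % HCl, diluted with aqueous hydroxypropyl methylcellulose to 25% ethanol. Systemic and portal blood drawn at 10 and 30 min in the same animals. Drug level (ng/mL) measured by HPLC or renin inhibition assay. Mean ± SEM, n = 3 unless noted.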

[2] = Partition coefficient in octanol/water phase at pH 7.4; type: physicochemical
Outline: (§2)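 log P measured by octanol/water partition at pH 7.4.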

[3] = Bioavailability in the portal circulation after 10 minutes was determined after intraduodenal dose of 10 mg/kg in rat by HPLC method; type: ADME, organism-based; settings: plasma (portal circulation), read-out: Plasma level; outline: as §1
[4] = Bioavailability in the portal circulation after 30 minutes was determined after intraduodenal dose of 10 mg/kg in rat by HPLC method; type: ADME, organism-based; settings: plasma (portal circulation), read-out: Plasma level; outline: as §1
Renin [5] = target: T1, Renin (Homo sapiens, UniProt P00797); experiment: Inhibitory concentration against human plasma renin at pH 7.4; type: cell-free
T1 sequence (P00797 whole entry): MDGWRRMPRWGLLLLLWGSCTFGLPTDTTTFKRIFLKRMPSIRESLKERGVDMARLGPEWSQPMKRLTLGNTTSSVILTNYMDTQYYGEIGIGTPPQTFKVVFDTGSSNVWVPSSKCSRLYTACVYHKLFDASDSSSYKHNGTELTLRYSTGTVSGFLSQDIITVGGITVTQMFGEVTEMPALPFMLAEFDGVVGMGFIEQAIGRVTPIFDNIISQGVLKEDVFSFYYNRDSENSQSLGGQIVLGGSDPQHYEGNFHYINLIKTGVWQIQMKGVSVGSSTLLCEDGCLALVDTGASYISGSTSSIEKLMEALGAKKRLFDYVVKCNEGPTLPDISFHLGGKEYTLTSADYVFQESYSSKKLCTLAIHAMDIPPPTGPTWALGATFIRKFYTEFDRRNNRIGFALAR

[6] = Bioavailability in the systemic circulation after 10 minutes was determined after intraduodenal dose of 10 mg/kg in rat by HPLC method; type: ADME, organism-based; settings: plasma (systemic circulation), read-out: Plasma level; outline: as §1
[7] = Partition coefficient in the octanol/water phase at pH 7.4; type: physicochemical; outline: as §2
[8] = Peak concentration was determined in portal circulation after intraduodenal dose of 10 mg/kg in monkey; type: ADME, organism-based; set-up: dose 10 mg/kg, route intraduodenal; settings: simiiformes, in vivo, read-out: Activity
Outline: (§3)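 Anesthetized, salt-depleted cynomolgus monkeys dosed intraduodenally at 10 mg/kg in HCl salt/ethanol–hydroxypropyl methylcellulose vehicle (25% ethanol). Systemic and portal plasma drug levels measured by renin inhibition assay. AUC in ng h/mL. Bioavailability compared against an iv dose of 0.3 mg/kg or 1.0 mg/kg, the latter taken from earlier work. Mean ± SEM.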

[9] = Bioavailability was determined after intraduodenal dose of 10 mg/kg in monkey (compared to 0.3 mg/kg intravenous dose); type: ADME, organism-based; settings: simiiformes, in vivo, read-out: Bioavailabiility; outline: as §3
[10] = Peak concentration was determined in systemic circulation after intraduodenal dose of 10 mg/kg in monkey; type: ADME, organism-based; set-up: dose 10 mg/kg, route intraduodenal; settings: simiiformes, in vivo, read-out: Activity; outline: as §3
[11] = Integrated area under the plasma drug level-time curve was determined in systemic circulation after intraduodenal dose of 10 mg/kg in monkey; type: ADME, organism-based; set-up: dose 10 mg/kg, route intraduodenal; settings: simiiformes; outline: as §3
[12] = Hypotension peak is percentage change from predose baseline pressure observed after intraduodenal dose of 10 mg/kg in monkey; type: ADME, organism-based; set-up: dose 10 mg/kg, route intraduodenal; settings: simiiformes, in vivo, other
Outline: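 Anesthetized, salt-depleted cynomolgus monkeys given 10 mg/kg intraduodenally. Mean arterial pressure followed for up to 5 h. Peak fall expressed as % change from predose baseline. Difference from baseline significant if P < 0.05. Mean ± SEM.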

[13] = Integrated area under the plasma drug level-time curve was determined in portal circulation after intraduodenal dose of 10 mg/kg in monkey; type: ADME, organism-based; set-up: dose 10 mg/kg, route intraduodenal; settings: simiiformes; outline: as §3
[14] = Bioavailability in the systemic circulation after 10 minutes was determined after intraduodenal dose of 10 mg/kg in rat by renin inhibition assay; type: ADME, organism-based; settings: plasma (systemic circulation), read-out: Plasma level; outline: as §1
[15] = Integrated area under the plasma drug level-time curve was determined in systemic circulation after intraduodenal dose of 10 mg/kg in monkey determined by renin inhibition assay; type: ADME, organism-based; set-up: dose 10 mg/kg, route intraduodenal; settings: simiiformes; outline: as §3
[16] = Bioavailability in the portal circulation after 10 minutes was determined after intraduodenal dose of 10 mg/kg in rat by renin inhibition assay; type: ADME, organism-based; settings: plasma (portal circulation), read-out: Plasma level; outline: as §1
Renin [17] = target: T1, Renin; experiment: In vitro inhibitory concentration against human plasma renin at pH 7.4; type: cell-free
[18] = In vitro inhibitory concentration against monkey plasma renin at pH 7.4
[19] = target: Renin (Canis lupus familiaris); experiment: In vitro inhibitory concentration against dog plasma renin at pH 7.4
[20] = Bioavailability in the portal circulation after 30 minutes was determined after intraduodenal dose of 10 mg/kg in rat by renin inhibition assay; type: ADME, organism-based; settings: plasma (portal circulation), read-out: Plasma level; outline: as §1
[21] = Peak concentration was determined in systemic circulation after intraduodenal dose of 10 mg/kg in ferret, determined by renin inhibition assay; type: ADME, organism-based, Mustela putorius furo; set-up: dose 10 mg/kg, route intraduodenal; settings: in vivo, read-out: Activity
Outline: (§4)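 Intraduodenal 10 mg/kg to anesthetized rats or ferrets. Compound dissolved in ethanol with 110 mol % HCl, then diluted in aqueous hydroxypropyl methylcellulose to 25% ethanol (10 mg/mL). Plasma sampled id rat 15, 30, 60, 120 min; id ferret 5, 15, 30, 60, 120, 180 min. Drug measured by renin inhibition assay or HPLC. AUC in ng h/mL. Bioavailability is relative to iv 1.0 mg/kg (rat) or 0.3 mg/kg (ferret).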

[22] = Bioavailability was determined after intraduodenal dose of 10 mg/kg in rat, determined by renin inhibition assay; type: ADME, organism-based; settings: in vivo, read-out: Bioavailabiility; outline: as §4
[23] = Integrated area under the plasma drug level-time curve was determined in systemic circulation after intraduodenal dose of 10 mg/kg in ferret, determined by renin inhibition assay; type: ADME, organism-based, Mustela putorius furo; set-up: dose 10 mg/kg, route intraduodenal; outline: as §4
[24] = Peak concentration was determined in systemic circulation after intraduodenal dose of 10 mg/kg in rat, determined by renin inhibition assay; type: ADME, organism-based; set-up: dose 10 mg/kg, route intraduodenal; settings: in vivo, read-out: Activity; outline: as §4
[25] = Bioavailability was determined after intraduodenal dose of 10 mg/kg in monkey (compared to 0.3 mg/kg intravenous dose), determined by renin inhibition assay; type: ADME, organism-based; settings: simiiformes, in vivo, read-out: Bioavailabiility; outline: as §3
[26] = Integrated area under the plasma drug level-time curve was determined in systemic circulation after intraduodenal dose of 10 mg/kg in rat, determined by renin inhibition assay; type: ADME, organism-based; set-up: dose 10 mg/kg, route intraduodenal; outline: as §4
Renin [27] = target: T2, Renin (Rattus norvegicus, UniProt P08424); experiment: In vitro inhibitory concentration against rat plasma renin at pH 7.4; type: cell-free
T2 sequence (P08424 whole entry): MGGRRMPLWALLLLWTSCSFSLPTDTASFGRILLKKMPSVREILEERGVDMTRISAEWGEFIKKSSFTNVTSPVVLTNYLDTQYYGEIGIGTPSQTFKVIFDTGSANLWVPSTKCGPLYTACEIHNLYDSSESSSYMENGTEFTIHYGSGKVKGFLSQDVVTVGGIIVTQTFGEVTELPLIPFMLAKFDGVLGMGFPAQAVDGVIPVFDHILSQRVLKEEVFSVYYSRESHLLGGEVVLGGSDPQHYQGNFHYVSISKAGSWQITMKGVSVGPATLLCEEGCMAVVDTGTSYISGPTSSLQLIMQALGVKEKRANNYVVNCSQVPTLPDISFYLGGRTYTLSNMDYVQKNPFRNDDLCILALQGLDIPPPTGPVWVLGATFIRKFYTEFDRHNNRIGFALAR

[28] = Solubility at pH 7.4; type: physicochemical; settings: buffer
[29] = Bioavailability was determined after intraduodenal dose of 10 mg/kg in ferret, determined by renin inhibition assay; type: ADME, organism-based, Mustela putorius furo; settings: in vivo, read-out: Bioavailabiility; outline: as §4
[30] = Peak concentration was determined in systemic circulation after intraduodenal dose of 10 mg/kg in monkey, determined by renin inhibition assay; type: ADME, organism-based; set-up: dose 10 mg/kg, route intraduodenal; settings: simiiformes, in vivo, read-out: Activity; outline: as §3
[31] = Bioavailability in the systemic circulation after 30 minutes was determined after intraduodenal dose of 10 mg/kg in rat by renin inhibition assay; type: ADME, organism-based; settings: plasma (systemic circulation), read-out: Plasma level; outline: as §1

Compound: CC(C)C[C@H](O)[C@H](O)[C@H](CC1CCCCC1)NC(=O)[C@H](Cc1cscn1)NC(=O)[C@@H](CC(=O)N(C)CCCN(C)C)Cc1ccccc1
- concentration at 0.5 h [1]: 47 ng/mL
- logD [2]: 2.83
- concentration at 10 min [3]: 580 ng/mL
- concentration at 0.5 h [4]: 270 ng/mL
- IC50 (Renin [5]): 8.1 nM
- concentration at 10 min [6]: 93 ng/mL

Compound: CC(C)C[C@H](O)[C@H](O)[C@H](CC1CCCCC1)NC(=O)[C@H](Cc1cscn1)NC(=O)[C@H](Cc1ccccc1)CS(=O)(=O)C1CCN(C)CC1
- logD [7]: 3.61
- Cmax [8]: 550 ng/mL
- bioavailability [9]: 1.8%
- Cmax [10]: 72 ng/mL
- IC50 (Renin [5]): 4 nM
- AUC [11]: 110 ng·h/mL
- Change [12]: 23%
- AUC [13]: 530 ng·h/mL

Compound: CC(C)C[C@H](O)[C@H](O)[C@H](CC1CCCCC1)NC(=O)[C@H](Cc1cscn1)NC(=O)[C@@H](CC(=O)N(C)CCc1ccccn1)Cc1ccccc1
- concentration at 10 min [14]: 220 ng/mL
- AUC [15]: 260 ng·h/mL
- concentration at 10 min [16]: 550 ng/mL
- IC50 (Renin [17]): 2.6 nM
- logD [7]: 4.22
- IC50 [18]: 0.76 nM
- IC50 [19]: 33 nM
- concentration at 0.5 h [20]: 560 ng/mL
- Cmax [21]: 510 ng/mL
- Cmax [8]: 1200 ng/mL
- bioavailability [22]: 27%
- AUC [23]: 1100 ng·h/mL
- Cmax [24]: 980 ng/mL
- bioavailability [25]: 3.1%
- AUC [26]: 1300 ng·h/mL
- IC50 (Renin [27]): > 10000 nM
- solubility [28]: 13 µg/mL (≈ 18.4 µM)
- bioavailability [29]: 68%
- Cmax [30]: 70 ng/mL
- Change [12]: 28%
- AUC [13]: 3400 ng·h/mL
- concentration at 0.5 h [31]: 230 ng/mL

Reference: ChEMBL document CHEMBL1126595, “Studies directed toward the design of orally active renin inhibitors. 2. Development of the efficacious, bioavailable renin inhibitor (2S)-2-benzyl-3- [[(1-methylpiperazin-4-yl)sulfonyl]propionyl]-3-thiazol-4-yl-L-alanine amide of (2S,3R,4S)-2-amino-1-cyclohexyl-3,4-dihydroxy-6-methylheptane …” (J Med Chem, 1993)
